≈ marks a conversion by molar mass, not a printed value.
What was measured:
[1] = Oral Bioavailability was measured as Maximal observed concentration (Cmax) value at dose 125 mg/kg; b = No compound detectable in blood above the detection limit of 0.1 uM; type: ADME, organism-based; parameters: dose 125 mg/kg, route oral; details: in vivo
Procedure, shortened: (§1)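 Female Balb/c mice, fasted 24 h before and during the study, water ad libitum. Dosed by oral gavage at 125 mg/kg in a liquid formulation. Heparinized whole blood sampled at various times, methanol-extracted, cleaned on sulfobenzyl SPE, then RP-C18 HPLC with UV at 200 nm against an internal standard. Cmax taken as observed; AUC calculated. Detection limit 0.1 µM.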

[2] = target: T1, Human immunodeficiency virus type 1 protease (Human immunodeficiency virus 1, UniProt Q72874); test: Binding affinity against HIV-1 protease
Procedure, shortened: (§2)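 Recombinant HIV-1 PR expressed in E. coli JM105 and purified to homogeneity. Enzyme incubated at 37 °C in 0.1 M MES, 0.37 M NaCl, 4 mM EDTA, pH 6.25, with 280 µM chromogenic nonapeptide substrate (pNph). Initial rates taken from the absorbance decrease at 298 nm. IC50 fitted, then Ki = (IC50 − Et/2)/(1 + S/Km). Mean of two determinations; DMSO ≤5%.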

[3] = tested on: Human immunodeficiency virus 1; test: Antiviral activity against HIV-1, IIIB, in MT-4 Cells; type: functional, organism-based; details: Human immunodeficiency virus 1, MT4
Procedure, shortened: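 HIV-1 strain IIIB-induced cytopathic effect in HTLV-I-transformed MT4 cells. Virus adsorbed to cells at 1 × 10⁶ cells/mL, 37 °C, 1 h. Compounds added postadsorption, final 1 × 10⁵ cells/mL. Inoculum set to kill 90% of cells in 5 days. Mock-infected and compound-only controls run. DMSO ≤0.3%, medium with 10% FBS. Viability read by MTT after 5 days. Mean of repeat determinations.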

[4] = Oral Bioavailability was measured as area-under-curve(AUC) value at dose 125 mg/kg; b = No compound detectable in blood above the detection limit of 0.1 uM; type: ADME, organism-based; details: in vivo; procedure, shortened: as §1
[5] = Solubility (phosphate-buffered saline, pH =7.4); type: physicochemical; details: read-out: S
Procedure, shortened: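 About 1 mg of lyophilized amorphous inhibitor in 1 mL PBS (pH 7.4), vortexed 1 min and sonicated 30 min at 37 °C. Filtered, then centrifuged at 100 000 rpm for 30 min. Supernatant run on RP-C18 HPLC (10 mM NH4OAc/CH3CN 50/50, UV 210 nm) and quantified by external standard. Minimum detectable 0.1 µg/mL.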

MT4 [6] = test: Antiviral Activity against HIV-1, IIIB, in MT-4 Cells; d indicates no activity at 10 uM; type: functional, cell-based, Homo sapiens
Procedure, shortened: (§3)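 MT4 cells infected with HIV-1 IIIB; virus adsorbed at 1 × 10⁶ cells/mL, 37 °C, 1 h, then plated at 1 × 10⁵ cells/mL with compound added postadsorption. Inoculum set to kill 90% of cells in 5 days. Incubated 5 days; viability of infected and mock-infected cells by MTT, read spectrophotometrically. Medium with 10% FBS; DMSO ≤0.3%. Values given as mean ± SD, n in parentheses.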

[7] = Oral Bioavailability was measured as Maximal observed concentration (Cmax) value at dose 125 mg/kg;b = No compound detectable in blood above the detection limit of 0.1 uM; type: ADME, organism-based; parameters: dose 125 mg/kg, route oral; details: in vivo; procedure, shortened: as §1
[8] = Oral Bioavailability was measured as area-under-curve(AUC) value at dose 125 mg/kg;b = No compound detectable in blood above the detection limit of 0.1 uM; type: ADME, organism-based; details: in vivo; procedure, shortened: as §1
[9] = Oral Bioavailability was measured as Maximal observed concentration (Cmax) value at dose 125 mg/kg; type: ADME, organism-based; parameters: dose 125 mg/kg, route oral; details: in vivo; procedure, shortened: as §1
[10] = Oral Bioavailability was measured as area-under-curve(AUC) value at dose 125 mg/kg; type: ADME, organism-based; details: in vivo; procedure, shortened: as §1
[11] = target: T1, Human immunodeficiency virus type 1 protease; test: Binding affinity against HIV-1 protease (HIV-1 PR); d indicates no activity at 3 uM; procedure, shortened: as §2
MT4 [12] = test: Antiviral Activity against HIV-1, IIIB, in MT-4 Cells; d indicates no activity at 3 uM; type: functional, cell-based, Homo sapiens; procedure, shortened: as §3
[13] = Oral Bioavailability was measured as Maximal observed concentration (Cmax) value at dose 125 mg/kg; b denotes No compound detectable in blood above the detection limit of 0.1 uM; type: ADME, organism-based; parameters: dose 125 mg/kg, route oral; details: in vivo; procedure, shortened: as §1
[14] = Oral Bioavailability was measured as area-under-curve(AUC) value at dose 125 mg/kg; b denotes No compound detectable in blood above the detection limit of 0.1 uM; type: ADME, organism-based; details: in vivo; procedure, shortened: as §1

CC(C)(C)[C@H](NC(=O)OCc1ccccc1)C(=O)N[C@@H](Cc1ccccc1)[C@@H](O)[C@@H](NCc1ccc(OCCN2CCOCC2)cc1)C(=O)N[C@H]1c2ccccc2C[C@H]1O
Cmax [1]: No compound detectable | Ki [2]: 9.5 nM | IC50 [3]: 47 nM | AUC [4]: No compound detectable | solubility [5]: 14.5 µM (≈ 11.9 µg/mL)

COc1ccc(CN[C@@H](C(=O)N[C@H]2c3ccccc3C[C@H]2O)[C@H](O)[C@H](Cc2ccccc2)NC(=O)[C@@H](NC(=O)CCc2nc3ccccc3[nH]2)C(C)(C)C)cc1
Cmax [1]: No compound detectable | Ki [2]: 9.4 nM | IC50 [3]: 98 nM | AUC [4]: No compound detectable | solubility [5]: 12.2 µM (≈ 9.28 µg/mL)

CC(C)(C)OC(=O)N[C@@H](Cc1ccccc1)[C@@H](O)[C@@H](NCc1ccc(CNC(=O)Nc2ccccc2)cc1)C(=O)N[C@@H]1c2ccccc2C[C@H]1O
Ki [2]: 33 nM | IC50 (MT4 [6]): No activity

COc1ccc(CN[C@@H](C(=O)NC2c3ccccc3C[C@H]2O)[C@H](O)[C@H](Cc2ccccc2)NC(=O)[C@@H](NC(=O)/C=C/c2ccc(OC)c(O)c2)C(C)(C)C)cc1 (some centres undefined)
Ki [2]: 5.8 nM | Cmax [7]: No compound detectable | IC50 [3]: 125 nM | AUC [8]: No compound detectable

COc1ccc(CN[C@@H](C(=O)N[C@H]2c3ccccc3CC2O)[C@H](O)[C@H](Cc2ccccc2)NC(=O)[C@@H](NC(=O)OCc2ccccc2)C(C)C)cc1 (some centres undefined)
Ki [2]: 8.1 nM | Cmax [9]: 12.3 µM | AUC [10]: 137 µM·h | IC50 [3]: 344 nM | solubility [5]: 2.9 µM (≈ 2.06 µg/mL)

CC(=O)NCc1ccc(CN[C@@H](C(=O)N[C@H]2c3ccccc3C[C@H]2O)[C@H](O)[C@H](Cc2ccccc2)NC(=O)[C@@H](NC(=O)OCc2ccccc2)C(C)(C)C)cc1
Cmax [1]: No compound detectable | Ki [2]: 5.7 nM | IC50 [3]: 99 nM | AUC [4]: No compound detectable | solubility [5]: 25.3 µM (≈ 19.3 µg/mL)

CC(C)(C)[C@H](NC(=O)OCc1ccccc1)C(=O)N[C@@H](Cc1ccccc1)[C@@H](O)[C@@H](NCc1ccc(CNC(=O)OCc2ccccc2)cc1)C(=O)N[C@H]1c2ccccc2C[C@H]1O
Cmax [7]: No compound detectable | IC50 [3]: 142 nM | AUC [4]: No compound detectable | solubility [5]: < 1 µM

CCOc1ccc(CN[C@@H](C(=O)N[C@@H]2c3ccccc3C[C@H]2O)[C@H](O)[C@H](Cc2ccccc2)NC(=O)OC(C)(C)C)cc1
Ki [2]: 92 nM | IC50 (MT4 [6]): No activity

COc1ccc(CN[C@@H](C(=O)N[C@@H]2c3ccccc3C[C@H]2O)[C@H](O)[C@H](Cc2ccccc2)NC(=O)OC(C)(C)C)cc1
Ki [2]: 65 nM | IC50 (MT4 [6]): No activity

COc1ccc(CN[C@@H](C(=O)N[C@H](CO)c2ccccc2)[C@H](O)[C@H](Cc2ccccc2)NC(=O)OC(C)(C)C)cc1
Ki [11]: No activity | IC50 (MT4 [12]): No activity

CC(C)(C)[C@H](NC(=O)OCc1ccccc1)C(=O)N[C@@H](Cc1ccccc1)[C@@H](O)[C@@H](NCc1ccc(CNC(=O)CCc2nc3ccccc3[nH]2)cc1)C(=O)N[C@@H]1c2ccccc2C[C@H]1O
Ki [2]: 4.1 nM | Cmax [13]: No compound detectable | IC50 [3]: 161 nM | AUC [14]: No compound detectable | solubility [5]: < 1 µM

CC(C)(C)[C@H](NC(=O)OCc1ccccc1)C(=O)N[C@@H](Cc1ccccc1)[C@@H](O)[C@@H](NCc1ccc(CNC(=O)Nc2ccccc2)cc1)C(=O)N[C@H]1c2ccccc2C[C@H]1O
Cmax [1]: No compound detectable | Ki [2]: 3.3 nM | IC50 [3]: 175 nM | AUC [8]: No compound detectable | solubility [5]: < 1 µM

COc1ccc(CN[C@@H](C(=O)NC(C(=O)NCc2nc3ccccc3[nH]2)C(C)C)[C@H](O)[C@H](Cc2ccccc2)NC(=O)OC(C)(C)C)cc1 (some centres undefined)
Ki [2]: 7.7 nM | Cmax [9]: 9.1 µM | AUC [10]: 127 µM·h | IC50 [3]: 510 nM | solubility [5]: 9 µM (≈ 6.06 µg/mL)

CC(C)(C)OC(=O)N[C@@H](Cc1ccccc1)[C@@H](O)[C@@H](NCc1ccc(CNC(=O)OCc2ccccc2)cc1)C(=O)N[C@H]1c2ccccc2C[C@H]1O
IC50 (MT4 [6]): No activity

CC(C)(C)OC(=O)N[C@@H](Cc1ccccc1)[C@@H](O)[C@@H](NCc1ccc(CNC(=O)CCc2nc3ccccc3[nH]2)cc1)C(=O)NCc1ccccc1
IC50 (MT4 [12]): No activity

COc1ccc(CN[C@@H](C(=O)N[C@@H]2c3ccccc3C[C@H]2O)[C@H](O)[C@H](Cc2ccccc2)NC(=O)C(CC(=O)O)NC(=O)OCc2ccccc2)cc1 (some centres undefined)
Ki [2]: 22 nM | IC50 (MT4 [12]): No activity

COc1ccc(CN[C@@H](C(=O)N[C@@H]2c3ccccc3C[C@H]2O)[C@H](O)[C@H](Cc2ccccc2)NC(=O)[C@@H](NC(=O)OC(C)(C)C)C(C)(C)C)cc1
Ki [2]: 210 nM | IC50 (MT4 [12]): No activity

CC(C)(C)OC(=O)N[C@@H](Cc1ccccc1)[C@@H](O)[C@@H](NCc1ccc(OCCO)cc1)C(=O)NCc1ccccc1
IC50 (MT4 [12]): No activity

COc1ccc(CN[C@@H](C(=O)NC2c3ccccc3C[C@H]2O)[C@H](O)[C@H](Cc2ccccc2)NC(=O)[C@@H](NC(=O)CSc2nncn2C)C(C)(C)C)cc1 (some centres undefined)
Ki [2]: 5.8 nM | Cmax [9]: 0.7 µM | AUC [10]: 1.6 µM·h | IC50 [3]: 190 nM | solubility [5]: 260 µM (≈ 193 µg/mL)

CC(C)(C)OC(=O)N[C@@H](Cc1ccccc1)[C@@H](O)[C@@H](NCc1ccccc1)C(=O)NCc1ccccc1
Cmax [9]: 0.4 µM | AUC [10]: 0.8 µM·h | IC50 (MT4 [12]): No activity | solubility [5]: < 1 µM

CC(C)(C)OC(=O)N[C@@H](Cc1ccccc1)[C@@H](O)[C@@H](NCc1ccc(OCCN2CCOCC2)cc1)C(=O)N[C@@H]1c2ccccc2C[C@H]1O
Ki [2]: 130 nM | IC50 (MT4 [6]): No activity

Reference: ChEMBL document CHEMBL1129316, “Inhibitors of human immunodeficiency virus type 1 protease containing 2-aminobenzyl-substituted 4-amino-3-hydroxy-5-phenylpentanoic acid: synthesis, activity, and oral bioavailability” (J Med Chem, 1996)
